What is called IC50 is the midpoint of a concentration-inhibition curve.

In one data set the test system is vero cells. Kind of data set: MTT cytotoxicity assay, vero cells. The format is cell-based, African Green Monkey. Conditions: for Cytotoxicity IC50, Vero cell: 72 hours, MTT assay. For orientation: Formazan colour is commonly taken as a measure of viable cells.
The next data set has as its system MCF-7. Kind of data set: MTT cytotoxicity assay, MCF-7. It counts as cell-based, human. Conditions: for Cytotoxicity IC50, MCF-7: 72 hours, MTT assay; for IC50: Homo sapiens, MCF7, 72 h, read-out: Cytotoxicity IC50, MCF-7.
A further data set has as its system HCT-116. Briefly: MTT cytotoxicity assay, HCT-116. To be noted: for Cytotoxicity IC50, HCT-116: 72 hours, MTT assay; for IC50: Homo sapiens, HCT-116, 72 h, read-out: Cytotoxicity IC50, HCT-116. The format is cell-based, human.
A further data set relates to HT-29. Kind of data set: MTT cytotoxicity assay, HT-29. To be noted: for Cytotoxicity IC50, HT-29: 72 hours, MTT assay; for IC50: Homo sapiens, HT-29, 72 h, read-out: Cytotoxicity IC50, HT-29. The format is cell-based, human.
A further data set has as its system Pythium insidiosum. Conditions: compared with amphotericin-B standard; cited from earlier work.
A further data set deals with HepG2 cell line. To be noted: read-out: Cytotoxicity IC50, HepG2 cell line; cited from earlier work.
Data set [1] is described as follows: MTT cytotoxicity assay, vero cells. It counts as cell-based, African Green Monkey. To be noted: African green monkey, Vero cells (normal kidney cells).
The subject of data set [2] is HCT-116, HT-29, MCF-7 and vero cell lines. Briefly: MTT cytotoxicity assay, stated over all four cell lines. Conditions: for Cytotoxicity against all tested cell lines, in words: HCT-116, HT-29, MCF-7 and vero cells; for IC50: read-out: IC50 range over all cell lines. It counts as cell-based. The gist of the method:
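Cells grown in RPMI 1640 with 10% FBS, penicillin and streptomycin at 37 °C, 5% CO2. Solvent controls got 1:1 DMSO/EtOH. After exposure, medium replaced with fresh medium containing MTT (0.5 mg mL−1 in PBS) for 2 h. […] Viability % = sample/control (A550−A655) × 100. Four replicates.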

The next data set deals with HeLa. Conditions: read-out: Cytotoxicity IC50, HeLa; cited from earlier work.
A further data set has as its system MRC-5. To be noted: read-out: Cytotoxicity IC50, MRC-5; cited from earlier work.
The next data set relates to KB. To be noted: read-out: Cytotoxicity IC50, KB; cited from earlier work.
For another data set, the system named is HeLa cells. Conditions: read-out: Cytotoxicity IC50, HeLa cells; ref 9 (Posri et al., 2021); cited from earlier work.

“Also recorded” adds a separate entry of the source. Where only a bound is given, the exact number is not on record here.

For “5-Hydroxy-7,4′-dimesyl-2′,5′-dimethoxyisoflavone [Compound 2]”, the “Cytotoxicity IC50, Vero cell” value in the data set with vero cells is on record as “Inactive”. Moreover, in the data set on MCF-7, the “Cytotoxicity IC50, MCF-7” value is “Inactive”. In the data set with HCT-116, the “Cytotoxicity IC50, HCT-116” value was “Inactive”. In the data set on HT-29, the “Cytotoxicity IC50, HT-29” value is given as “Inactive”.
Take “7,4′-Dibutoxy-5-hydroxy-2′,5′-dimethoxyisoflavone [Compound 4]”: the “Cytotoxicity IC50, Vero cell” value in the data set on vero cells is reported as “Inactive”. For the same compound, the “Cytotoxicity IC50, MCF-7” value in the data set on MCF-7 was “Inactive”. Besides, in the data set on HCT-116, the “Cytotoxicity IC50, HCT-116” value is reported as “Inactive”. Also, the “Cytotoxicity IC50, HT-29” value in the data set on HT-29 was “Inactive”.
In the case of `COc1ccc(C2COc3cc(O)ccc3C2)c(O)c1` (single isomer, unassigned; (-)) [(−)-vestitol], the “Antifungal activity against Pythium insidiosum” value with Pythium insidiosum is recorded as “strongest antifungal activity”.
Consider `C=C(C)[C@H]1Cc2c(ccc3c2O[C@@H]2COc4cc(OC)c(OC)cc4[C@]2(O)C3=O)O1` [(−)-12α-hydroxyrotenone], for which the IC50 in the data set on HepG2 cell line is 18 ± 1.51 µM.
In [1], `COc1cc(-c2coc3cc(O)cc(O)c3c2=O)c(OC)cc1O` [Compound 1, Olibergin A] returned a concentration for half-maximal inhibition (IC50) at 72 h of 88.8 ± 4.33 µM. Moreover, the “Cytotoxicity against all tested cell lines, in words” value in data set [2] is given as “weak activity”. Moreover, the IC50 in the data set on HeLa is 59.8 µM; in the data set with MCF-7 it was 72.1 ± 1.12 µM; in the data set on MRC-5, 25 µM; with HCT-116 it was 79.2 ± 4.78 µM; in the data set with KB, 48.1 µM; in the data set with HT-29 it was 32.2 ± 1.73 µM.
For `COc1cc(-c2coc3cc(OC(C)=O)cc(O)c3c2=O)c(OC)cc1OC(C)=O` [Compound 3, 7,4′-Diacetoxy-5-hydroxy-2′,5′-dimethoxyisoflavone], it took 112 ± 12.3 µM to reach half-maximal inhibition in data set [1] (IC50 at 72 h). Further, the “Cytotoxicity IC50, MCF-7” value in the data set with MCF-7 was “Inactive”. In addition, the “Cytotoxicity IC50, HCT-116” value with HCT-116 is on record as “Inactive”. Moreover, in the data set with HT-29, the “Cytotoxicity IC50, HT-29” value is reported as “Inactive”.
In data set [1], `COc1cc(O)c2c(=O)c(-c3cc(OC)c(OC)cc3OC)coc2c1` [Compound 5, 5-Hydroxy-7,2′,4′,5′-tetramethoxyisoflavone] displayed an IC50 at 72 h of 13.5 ± 0.84 µM. In addition, the IC50 in data set [2] was 10 to 19 µM; in the data set with MCF-7, 12.5 ± 0.7 µM; in the data set on HCT-116 it was 19 ± 0.7 µM; in the data set with HT-29, 10.8 ± 1.65 µM.
In turn, `COc1cc(OC)c2c(=O)c(-c3cc(OC)c(OC)cc3OC)coc2c1` [Compound 6, 5,7,2′,4′,5′-Pentamethoxyisoflavone] came in with a 50% inhibitory concentration (IC50) at 72 h in [1] above 269 µM. The “Cytotoxicity against all tested cell lines, in words” value in [2] is “weak activity”. Besides, the half-maximal inhibitory concentration (IC50) in the data set with MCF-7 was found to be 98.5 ± 15.4 µM; in the data set on HCT-116, 178 ± 2.23 µM; in the data set with HT-29, 154 ± 12.1 µM.
The compound `COc1cc(C2COc3cc(O)cc(O)c3C2=O)c(OC)cc1O` (stereo not drawn) [Compound 8, 5,7,4′-Trihydroxy-2′,5′-dimethoxyisoflavanone] showed an IC50 at 72 h in data set [1] of 93.6 ± 10.2 µM. In addition, the concentration for half-maximal inhibition (IC50) is 69 to 147 µM in [2], 148 ± 1.96 µM with MCF-7, 92.7 ± 1.84 µM in the data set on HCT-116 and 69.9 ± 6.47 µM in the data set on HT-29.
The like results for `COc1cc(O)c2c(c1)OCC(c1cc(OC)c(OC)cc1OC)C2=O` (stereo not drawn) [Compound 9, 5-Hydroxy-7,2′,4′,5′-tetramethoxyisoflavanone] were, in that order, 33.5 ± 1.25 µM, 19 to 37 µM, 31 ± 1.89 µM, 37.1 ± 1.28 µM and 19.2 ± 1.86 µM.
As for `COc1cc(OC)c2c(c1)OCC(c1cc(OC)c(OC)cc1OC)C2=O` (stereo not drawn) [Compound 10, 5,7,2′,4′,5′-Pentamethoxyisoflavanone], in the data set on vero cells (vero cell line), the “Cytotoxicity against normal cells (vero cell line), in words” value is on record as “weak cytotoxicity; also recorded: weak activity”. This compound also registered an IC50 at 72 h in data set [1] of 116 ± 20.2 µM. The IC50 with MCF-7 came out at 73.8 ± 0.77 µM; in the data set on HCT-116, 30.3 ± 1.15 µM. Further, the “Cytotoxicity IC50, HT-29” value in the data set on HT-29 is “Inactive”.
`COc1cc(OC)c2c(c1)OCC(c1cc(OC)c(OC)cc1OC)C2` (stereo not drawn) [Compound 11, 5,7,2′,4′,5′-Pentamethoxyisoflavan]: in [1], the IC50 at 72 h was found to be 31.1 ± 4.99 µM. Further, the IC50 in data set [2] is 19 to 37 µM; in the data set with MCF-7, 21.1 ± 2.61 µM; in the data set with HCT-116 it was 28.9 ± 3.19 µM; in the data set with HT-29, 29.38 ± 0.08 µM.
As to `COc1cc(O)c2c(c1)OCC(c1cc(OC)c(OC)cc1OC)C2=NN` (stereo not drawn) [Compound 14, 5-Hydroxy-7,2′,4′,5′-tetramethoxyisoflavanone hydrazone], the “Cytotoxicity IC50, Vero cell” value in the data set on vero cells is reported as “Inactive”. Besides, in data set [2], the “Cytotoxicity against all tested cell lines, in words” value was “inactive”. Besides, the “Cytotoxicity IC50, MCF-7” value with MCF-7 is listed as “Inactive”. In the data set with HCT-116, the “Cytotoxicity IC50, HCT-116” value is “Inactive”. In addition, the “Cytotoxicity IC50, HT-29” value in the data set with HT-29 is recorded as “Inactive”.
In data set [1], `COc1cc(O)c2c(c1)OCC(c1cc(OC)c(OC)cc1OC)C2=NO` (stereo not drawn) [Compound 15, 5-Hydroxy-7,2′,4′,5′-tetramethoxyisoflavanone oxime] showed a half-maximal inhibitory concentration (IC50) at 72 h of 29.8 ± 4.85 µM. Moreover, the IC50 is 26 to 38 µM in data set [2], 28.9 ± 3.94 µM with MCF-7, 26.4 ± 0.05 µM in the data set with HCT-116 and 38.6 ± 2.77 µM with HT-29.
On to `CC(C)=CCC/C(C)=C/Cc1c(O)ccc2c1OC[C@H]1c3cc4c(cc3O[C@@H]21)OCO4` [R,R-Velucarpin A], for which the IC50 in the data set on HeLa cells is 10.9 ± 0.42 µM.
